Data as given in ChEMBL document CHEMBL1148214, “In-vitro cytotoxic activities of the major bromophenols of the red alga Polysiphonia lanosa and some novel synthetic isomers” (J Nat Prod, 2004).
Calls of active or inactive are those of the source. No cut-off for these calls is given here.

What was measured:
HCT-116 = assay: Cytotoxicity against human HCT116 cells after 96 hrs by MTT assay; assay type: functional, cell-based
Method in brief: (§1)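 DLD-1 or HCT-116 cells in RPMI 1640 with 10% FCS, seeded at 1 × 10^4 cells mL-1 and incubated overnight at 37 °C, 5% CO2. Continuous 4-day drug exposure, drug in DMSO (max 0.1%), 8 wells per concentration. MTT 0.5 mg mL-1 for 4 h; formazan in DMSO read at 550 nm. IC50 taken as 50% growth inhibition versus control; 5FU positive control; triplicate.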

DLD-1 [1] = assay: Cytotoxicity against human DLD1 cells after 96 hrs by MTT assay; assay type: functional, cell-based; set-up: unit not given here; method in brief: as §1
DLD-1 [2] = assay: Cytotoxicity against human DLD1 cells after 1 hr by MTT assay; assay type: functional, cell-based
Method in brief: (§2)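 DLD-1 cells seeded at 1 × 10^4 cells mL-1 and incubated overnight at 37 °C, 5% CO2. Drug was in DMSO (max 0.1% final) diluted in medium, 8 wells per concentration. After 1, 3 or 24 h the drug was removed, cells washed twice and grown in fresh medium to 4 days total. MTT at 0.5 mg mL-1 for 4 h; formazan dissolved in DMSO, absorbance read at 550 nm. IC50 determined relative to control survival; triplicate experiments.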

DLD-1 [3] = assay: Cell cycle arrest in human DLD1 cells assessed as accumulation at G2/M phase at 2.5 umol after 72 hrs by flow cytometry; assay type: functional
Method in brief: (§3)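 DLD-1 cells seeded at 5 × 10^4 cells mL-1 and grown 24 h at 37 °C, then exposed to drug for 72 h. Harvested by trypsinisation, fixed in 70% EtOH, suspended in PBS pH 7.3, RNase-treated and stained with propidium iodide for 30 min at 37 °C. DNA content measured by flow cytometry on 10 000 cells; percentage of cells in each cycle phase calculated.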

DLD-1 [4] = assay: Cell cycle arrest in human DLD1 cells assessed as accumulation at G0/G1 phase at 10 umol after 72 hrs by flow cytometry; assay type: functional; method in brief: as §3
DLD-1 [5] = assay: Cytotoxicity against human DLD1 cells at 8 umol after 96 hrs by MTT assay; assay type: functional, cell-based
Method in brief: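 DLD-1 cells exposed continuously for 4 days to drug at 8 µmol in DMSO-containing medium (max 0.1% DMSO). Survival measured by MTT at 0.5 mg mL-1 for 4 h, formazan read at 550 nm, and expressed as percentage of mean control absorbance.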

DLD-1 [6] = assay: Cell cycle arrest in human DLD1 cells assessed as accumulation at G2/M phase at 5 umol after 72 hrs by flow cytometry; assay type: functional; method in brief: as §3
DLD-1 [7] = assay: Cell cycle arrest in human DLD1 cells assessed as accumulation at S phase at 5 umol after 72 hrs by flow cytometry; assay type: functional; method in brief: as §3
DLD-1 [8] = assay: Cytotoxicity against human DLD1 cells after 3 hrs by MTT assay; assay type: functional, cell-based; method in brief: as §2
DLD-1 [9] = assay: Cytotoxicity against human DLD1 cells after 24 hrs by MTT assay; assay type: functional, cell-based; method in brief: as §2
DLD-1 [10] = assay: Cell cycle arrest in human DLD1 cells assessed as accumulation at G0/G1 phase at 2.5 umol after 72 hrs by flow cytometry; assay type: functional; method in brief: as §3
DLD-1 [11] = assay: Cell cycle arrest in human DLD1 cells assessed as accumulation at S phase at 2.5 umol after 72 hrs by flow cytometry; assay type: functional; method in brief: as §3
DLD-1 [12] = assay: Cell cycle arrest in human DLD1 cells assessed as accumulation at S phase at 10 umol after 72 hrs by flow cytometry; assay type: functional; method in brief: as §3
DLD-1 [13] = assay: Cell cycle arrest in human DLD1 cells assessed as accumulation at G0/G1 phase at 5 umol after 72 hrs by flow cytometry; assay type: functional; method in brief: as §3
DLD-1 [14] = assay: Cell cycle arrest in human DLD1 cells assessed as accumulation at G2/M phase at 10 umol after 72 hrs by flow cytometry; assay type: functional; method in brief: as §3

Row | SMILES | IC50 (HCT-116) [µmol] | IC50 (DLD-1 [1]) | other results
1 | CCOCc1cc(Br)c(O)c(O)c1Br | 1.54 | 7.15 | –
2 | OCc1cc(O)c(O)c(Br)c1 | – | 51.5 | –
3 | CCCOCc1cc(O)c(O)c(Br)c1Br | 1.32 | 12.4 | –
4 | COc1cc(C=O)cc(Br)c1O | – | > 200 | –
5 | OCc1cc(Br)c(O)c(O)c1Br | 21.4 | 15 | –
6 | Oc1c(O)c(Br)c(Br)c(Br)c1Br [TETRABROMOCATECHOL] | 8.75 | 6.43 | –
7 | COCc1cc(O)c(O)c(Br)c1 | – | 35.3 | –
8 | O=Cc1cc(O)c(O)c(Br)c1Br | – | 30.9 | –
9 | CCOCc1cc(O)c(O)c(Br)c1 | – | 35.1 | –
10 | CCCOCc1cc(O)c(O)c(Br)c1 | – | 26.3 | –
11 | CCOCc1cc(O)c(O)c(Br)c1Br [ETHYL LANOSOL] | 2.51 | 13.5 | –
12 | COCc1cc(Br)c(O)c(O)c1Br | 3.48 | 7.27 | –
13 | O=Cc1cc(O)c(O)c(Br)c1 | – | 27.9 | –
14 | O=c1[nH]cc(F)c(=O)[nH]1 [FLUOROURACIL] | 4.93 | – | –
15 | COCc1cc(O)c(O)c(Br)c1Br | 14.1 | – | –
16 | O=Cc1cc(Br)c(O)c(O)c1Br | – | 31 | –
17 | OCc1cc(O)c(O)c(Br)c1Br [LANOSOL] | 20.4 | – | –
18 | CCCOCc1cc(Br)c(O)c(O)c1Br | 0.8 | 1.72 | IC50 (DLD-1 [2]): 79.76 µmol; Activity (DLD-1 [3]): 25.65%; Activity (DLD-1 [4]): 56.4%; Activity (DLD-1 [5]): Active; Activity (DLD-1 [6]): 19.79%; Activity (DLD-1 [7]): 60.56%; IC50 (DLD-1 [8]): 77.98 µmol; IC50 (DLD-1 [9]): 2.71 µmol; Activity (DLD-1 [10]): 32.14%; Activity (DLD-1 [11]): 42.21%; Activity (DLD-1 [12]): 33.65%; Activity (DLD-1 [13]): 19.65%; Activity (DLD-1 [14]): 9.95%
